Test results reported in ChEMBL document CHEMBL1130123, “Optimization of 3-(1H-indazol-3-ylmethyl)-1,5-benzodiazepines as potent, orally active CCK-A agonists” (J Med Chem, 1997).
pEC50, pIC50: −log10 of the molar value.

Tests used:
Cavia porcellus [1] = species on record: Cavia porcellus; assay: In vitro functional efficacy relative to CCK-8 in inducing contraction of the isolated guinea pig gallbladder (GPGB) at a 1 uM concentration.
Outline: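 Isolated guinea pig gallbladder, ligand 1 μM, 30 min at 37 °C; maximal contraction expressed relative to CCK-8 (1 μM) = 100%; values ± 5%.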

[2] = biological target: T1, Cholecystokinin receptor type A (Homo sapiens, UniProt P32238); assay: In vitro for binding affinity against human cholecystokinin type A receptor.
T1 sequence (P32238 whole entry): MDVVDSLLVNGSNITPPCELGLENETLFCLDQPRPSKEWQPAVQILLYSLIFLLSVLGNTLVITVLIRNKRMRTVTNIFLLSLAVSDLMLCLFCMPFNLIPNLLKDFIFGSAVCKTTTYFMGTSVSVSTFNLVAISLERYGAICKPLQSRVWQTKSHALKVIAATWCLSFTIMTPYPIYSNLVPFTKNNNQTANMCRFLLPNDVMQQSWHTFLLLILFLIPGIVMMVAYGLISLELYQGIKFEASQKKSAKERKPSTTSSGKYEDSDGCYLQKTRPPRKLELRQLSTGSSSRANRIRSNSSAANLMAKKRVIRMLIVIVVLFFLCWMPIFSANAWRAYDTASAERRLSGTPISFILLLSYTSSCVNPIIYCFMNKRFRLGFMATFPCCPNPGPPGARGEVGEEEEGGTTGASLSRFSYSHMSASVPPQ

[3] = biological target: T2, Gastrin/cholecystokinin type B receptor (Homo sapiens, UniProt P32239); assay: In vitro for binding affinity against human cholecystokinin type B receptor.
T2 sequence (P32239 whole entry): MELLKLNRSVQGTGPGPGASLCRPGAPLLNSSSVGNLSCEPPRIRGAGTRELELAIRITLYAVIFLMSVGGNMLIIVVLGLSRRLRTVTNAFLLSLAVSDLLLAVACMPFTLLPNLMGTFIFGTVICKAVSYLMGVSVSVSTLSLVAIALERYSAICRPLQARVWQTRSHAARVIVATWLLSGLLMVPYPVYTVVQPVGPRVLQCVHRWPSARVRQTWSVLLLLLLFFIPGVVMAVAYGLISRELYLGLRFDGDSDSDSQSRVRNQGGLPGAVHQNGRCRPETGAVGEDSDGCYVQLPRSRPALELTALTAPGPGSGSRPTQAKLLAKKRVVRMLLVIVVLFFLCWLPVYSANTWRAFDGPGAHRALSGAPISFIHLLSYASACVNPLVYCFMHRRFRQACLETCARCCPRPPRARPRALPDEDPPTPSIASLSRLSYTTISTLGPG

Cavia porcellus [4] = species on record: Cavia porcellus; assay: In vitro functional agonist activity in the isolated guinea pig gall bladder, concentration at which 50% of the maximal contraction observed was reported.; conditions: read-out: ED50 (the source's name)
Mus musculus [5] = assay: Maximal response at 1 nmol/kg peroral dose; type: functional
Mus musculus [6] = assay: Peroral dose that produces a half maximal response in mouse gall bladder emptying assay (in vivo); type: functional; conditions: po
Mus musculus [7] = assay: Maximal response at 1 nmol/kg intraperitoneal dose; type: functional
Mus musculus [8] = assay: Intraperitoneal dose that produces a half maximal response in mouse gall bladder emptying assay (in vivo); type: functional; conditions: ip
[9] = Volume of distribution at steady state at an intravenous dose of 6.5 mg/kg in rat; type: ADME, organism-based; parameters: dose 6.5 mg/kg, route intravenous; conditions: in vivo, read-out: Vss
[10] = Maximum concentration at an intravenous dose of 6.5 mg/kg in rat; type: ADME, organism-based; parameters: dose 6.5 mg/kg, route intravenous; conditions: in vivo
[11] = Oral bioavailability in Long-Evans rats at an peroral dose of 6.5 mg/kg; type: ADME, organism-based; conditions: rat, in vivo
[12] = Total body clearance at an intravenous dose of 6.5 mg/kg in rat; type: ADME, organism-based; parameters: dose 6.5 mg/kg, route intravenous; conditions: in vivo
[13] = Maximum concentration at an peroral dose of 6.2 mg/kg in rat; type: ADME, organism-based; parameters: dose 6.2 mg/kg, route oral; conditions: in vivo, po
[14] = Half life period at an intravenous dose of 6.5 mg/kg in rat; type: ADME, organism-based; parameters: dose 6.5 mg/kg, route intravenous; conditions: in vivo
Rattus norvegicus [15] = assay: Maximal response at 0.5 umol/kg intraperitoneal dose; type: functional
Rattus norvegicus [16] = assay: Anorectic potency in rat was tested and intraperitoneal dose that produces a half maximal response (in vivo); type: functional; conditions: ip
Mus musculus [17] = assay: maximal response at 1 nmol/kg peroral dose; type: functional

SMILES: COc1ccc(N(C(=O)CN2C(=O)C(C)(Cc3cn(C)c4ccccc34)C(=O)N(c3ccccc3)c3ccccc32)C(C)C)cc1 (stereo not given)
- Max (Cavia porcellus [1]): 40%
- pIC50 [2]: 7.75

SMILES: COc1cccc(N(C(=O)CN2C(=O)C(Cc3n[nH]c4ccccc34)C(=O)N(c3ccccc3)c3ccccc32)C(C)C)c1 (stereo not given)
- Max (Cavia porcellus [1]): 90%
- pIC50 [2]: 6.32
- pIC50 [3]: 6.72
- pEC50 (Cavia porcellus [4]): 7.15

SMILES: COc1ccc(N(C(=O)CN2C(=O)C(Cc3n[nH]c4ccc(F)cc34)C(=O)N(c3ccccc3)c3ccccc32)C(C)C)cc1 (stereo not given)
- Max (Cavia porcellus [1]): 90%
- pIC50 [2]: 7.37
- pIC50 [3]: 5.60
- pEC50 (Cavia porcellus [4]): 7.40

SMILES: COc1ccc(N(C(=O)CN2C(=O)C(Cc3n[nH]c4cccc(F)c34)C(=O)N(c3ccccc3)c3ccccc32)C(C)C)cc1 (stereo not given)
- Max (Cavia porcellus [1]): 100%
- pIC50 [2]: 7.76
- pIC50 [3]: 5.77
- pEC50 (Cavia porcellus [4]): 7.15

SMILES: O=C1C(Cc2n[nH]c3ccccc23)C(=O)N(c2ccccc2)c2ccccc2N1CC(=O)N(c1ccccc1)C1CC1 (stereo not given)
- Max (Cavia porcellus [1]): 70%
- pIC50 [2]: 6.28
- pIC50 [3]: 7.60
- pEC50 (Cavia porcellus [4]): 7.70

SMILES: COc1ccc(N(C(=O)CN2C(=O)C(Cc3n[nH]c4cc(F)ccc34)C(=O)N(c3ccccc3)c3ccccc32)C(C)C)cc1 (stereo not given)
- Max (Cavia porcellus [1]): 100%
- pIC50 [2]: 7.53
- pIC50 [3]: 6.23
- pEC50 (Cavia porcellus [4]): 7.40

SMILES: COc1ccc(N(C(=O)CN2C(=O)C(Cc3cc(-c4ccccc4)[nH]n3)C(=O)N(c3ccccc3)c3ccccc32)C(C)C)cc1 (stereo not given)
- Max (Cavia porcellus [1]): 20%

SMILES: COc1ccc(N(C(=O)CN2C(=O)C(Cc3c[nH]c4ccccc34)C(=O)N(c3ccccc3)c3ccccc32)C(C)C)cc1 (stereo not given)
- Max (Mus musculus [5]): 74%
- ED50 (Mus musculus [6]): 0.1 µmol/kg
- Max (Mus musculus [7]): 90%
- ED50 (Mus musculus [8]): 0.0038 µmol/kg

SMILES: COc1ccc(N(C(=O)CN2C(=O)C(Cc3n[nH]c4ncccc34)C(=O)N(c3ccccc3)c3ccccc32)C(C)C)cc1 (stereo not given)
- Max (Cavia porcellus [1]): 90%
- pIC50 [2]: 6.95
- pIC50 [3]: 4.95
- pEC50 (Cavia porcellus [4]): 7.40

SMILES: CC(C)N(C(=O)CN1C(=O)C(Cc2n[nH]c3ccccc23)C(=O)N(c2ccccc2)c2ccccc21)c1ccc(F)cc1 (stereo not given)
- Max (Cavia porcellus [1]): 100%
- pIC50 [2]: 6.86
- pIC50 [3]: 6.32
- pEC50 (Cavia porcellus [4]): 7.22

SMILES: COc1ccc(N(C(=O)CN2C(=O)C(C)(Cc3nn(C)c4ccccc34)C(=O)N(c3ccccc3)c3ccccc32)C(C)C)cc1 (stereo not given)
- Vd [9]: 11.1 L/kg
- Cmax [10]: 3270 ng/mL
- bioavailability [11]: 4%
- Max (Mus musculus [5]): 75%
- Max (Cavia porcellus [1]): 60%
- ED50 (Mus musculus [6]): 0.45 µmol/kg
- pIC50 [2]: 7.41
- clearance [12]: 31 mL/min/kg
- ED50 (Mus musculus [8]): 0.01 µmol/kg
- Cmax [13]: 20 ng/mL
- pEC50 (Cavia porcellus [4]): 6.62
- half-life [14]: 450 min

SMILES: COc1ccc(N(C(=O)CN2C(=O)C(Cc3n[nH]c4ccccc34)C(=O)N(c3ccccc3)c3ccccc32)C2CCCC2)cc1 (stereo not given)
- Max (Cavia porcellus [1]): 90%
- pIC50 [2]: 7.77
- pIC50 [3]: 6.11
- pEC50 (Cavia porcellus [4]): 7.40

SMILES: CSCC[C@H](NC(=O)[C@H](Cc1ccc(OS(=O)(=O)O)cc1)NC(=O)[C@@H](N)CC(=O)O)C(=O)NCC(=O)N[C@@H](Cc1c[nH]c2ccccc12)C(=O)N[C@@H](CCSC)C(=O)N[C@@H](CC(=O)O)C(=O)N[C@@H](Cc1ccccc1)C(N)=O [SINCALIDE]
- Max (Rattus norvegicus [15]): 95%
- ED50 (Rattus norvegicus [16]): 0.03 µmol/kg
- Max (Mus musculus [7]): 95%

SMILES: CC(C)N(C(=O)CN1C(=O)C(Cc2n[nH]c3ccccc23)C(=O)N(c2ccccc2)c2ccccc21)c1ccc2c(c1)OCO2 (stereo not given)
- Max (Cavia porcellus [1]): 100%
- pIC50 [2]: 6.45
- pIC50 [3]: 6.14
- pEC50 (Cavia porcellus [4]): 7.70

SMILES: COc1ccc(N(C(=O)CN2C(=O)C(Cc3n[nH]c4cccnc34)C(=O)N(c3ccccc3)c3ccccc32)C(C)C)cc1 (stereo not given)
- Max (Cavia porcellus [1]): 40%

SMILES: COc1ccc(N(C(=O)CN2C(=O)C(Cc3nsc4ccccc34)C(=O)N(c3ccccc3)c3ccccc32)C(C)C)cc1 (stereo not given)
- Max (Cavia porcellus [1]): 30%

SMILES: COc1ccc(N(C(=O)CN2C(=O)C(Cc3n[nH]c4c(F)cccc34)C(=O)N(c3ccccc3)c3ccccc32)C(C)C)cc1 (stereo not given)
- Max (Cavia porcellus [1]): 90%
- pIC50 [3]: 5.98
- pEC50 (Cavia porcellus [4]): 7.70

SMILES: COc1ccc(N(C(=O)CN2C(=O)C(C)(Cc3c[nH]c4ccccc34)C(=O)N(c3ccccc3)c3ccccc32)C(C)C)cc1 (stereo not given)
- ED50 (Mus musculus [6]): 0.38 µmol/kg
- Max (Mus musculus [7]): 91%
- ED50 (Mus musculus [8]): 0.0008 µmol/kg
- Max (Mus musculus [17]): 46%

SMILES: COc1ccc(N(C(=O)CN2C(=O)C(Cc3cc(C)[nH]n3)C(=O)N(c3ccccc3)c3ccccc32)C(C)C)cc1 (stereo not given)
- Max (Cavia porcellus [1]): 20%

SMILES: COc1ccc(N(C(=O)CN2C(=O)C(Cc3noc4ccccc34)C(=O)N(c3ccccc3)c3ccccc32)C(C)C)cc1 (stereo not given)
- Max (Cavia porcellus [1]): 80%
- pIC50 [2]: 7.05
- pIC50 [3]: 3.76
- pEC50 (Cavia porcellus [4]): 6.89

SMILES: CC(C)(C)N(C(=O)CN1C(=O)C(Cc2n[nH]c3ccccc23)C(=O)N(c2ccccc2)c2ccccc21)c1ccccc1 (stereo not given)
- Max (Cavia porcellus [1]): 90%
- pIC50 [2]: 6.05
- pEC50 (Cavia porcellus [4]): 6.96

SMILES: COc1ccccc1N(C(=O)CN1C(=O)C(Cc2n[nH]c3ccccc23)C(=O)N(c2ccccc2)c2ccccc21)C(C)C (stereo not given)
- Max (Cavia porcellus [1]): 40%
- pIC50 [3]: 6.89
- pEC50 (Cavia porcellus [4]): 6.08

SMILES: COc1ccc(N(C(=O)CN2C(=O)C(Cc3c[nH]c4ccccc34)(OC)C(=O)N(c3ccccc3)c3ccccc32)C(C)C)cc1 (stereo not given)
- Max (Mus musculus [5]): 54%
- Max (Cavia porcellus [1]): 60%
- pIC50 [2]: 7.86
- Max (Mus musculus [7]): 84%
- pIC50 [3]: 4.53
- pEC50 (Cavia porcellus [4]): 6.82

SMILES: CC(C)N(C(=O)CN1C(=O)C(Cc2n[nH]c3ccccc23)C(=O)N(c2ccccc2)c2ccccc21)c1ccc(C(F)(F)F)cc1 (stereo not given)
- Max (Cavia porcellus [1]): 80%
- pIC50 [2]: 6.18
- pIC50 [3]: 5.78
- pEC50 (Cavia porcellus [4]): 6.64

SMILES: COc1ccc(N(C(=O)CN2C(=O)C(Cc3coc4ccccc34)C(=O)N(c3ccccc3)c3ccccc32)C(C)C)cc1 (stereo not given)
- Max (Cavia porcellus [1]): 40%

SMILES: COc1ccc(N(C(=O)CN2C(=O)C(Cc3nn(C)c4ccccc34)C(=O)N(c3ccccc3)c3ccccc32)C(C)C)cc1 (stereo not given)
- Max (Mus musculus [5]): 84%
- ED50 (Mus musculus [6]): 0.03 µmol/kg
- Max (Rattus norvegicus [15]): 98%
- ED50 (Rattus norvegicus [16]): 0.22 µmol/kg
- Max (Mus musculus [7]): 83%
- ED50 (Mus musculus [8]): 0.0008 µmol/kg

SMILES: COc1ccc(N(C(=O)CN2C(=O)C(Cc3[nH]nc4c3CCCC4)C(=O)N(c3ccccc3)c3ccccc32)C(C)C)cc1 (stereo not given)
- Max (Cavia porcellus [1]): 80%
- pIC50 [2]: 6.89
- pIC50 [3]: 5.53
- pEC50 (Cavia porcellus [4]): 6.52

SMILES: COc1ccc(N(C(=O)CN2C(=O)C(Cc3csc4ccccc34)C(=O)N(c3ccccc3)c3ccccc32)C(C)C)cc1 (stereo not given)
- Max (Cavia porcellus [1]): 50%
